Test results reported in ChEMBL document CHEMBL1909525, “Synthesis and anticonvulsant activity of novel 2,6-diketopiperazine derivatives. Part 1: perhydropyrrole[1,2-a]pyrazines” (Eur J Med Chem, 2011).
Calls of active or inactive are those of the source. The calls are words filed in the database; no cut-off is given here.

Columns and labels:
Mus musculus [1] = assay: Anticonvulsant activity in albino Carworth Farms No.1 mouse assessed as protection against electric-current for 3 secs-induced seizure at 100 mg/kg, ip after 2 hrs by 6Hz minimal clonic seizure test; type: functional, organism-based; set-up: dose 100 mg/kg
How it was run: (§1)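 6 Hz psychomotor seizure test in mice. Compound given i.p. as a suspension in 0.5% methylcellulose. Corneal stimulation at 32 mA, 0.2-ms monopolar rectangular pulses at 6 Hz for 3 s, from a constant-current device. Tests run 0.25–4 h after dosing. A mouse counted as protected if it resumed normal exploratory behaviour within 10 s; scored as protected/tested.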

Mus musculus [2] = assay: Neurotoxicity in albino Carworth Farms No.1 mouse assessed as motor impairment at 30 mg/kg, ip after 0.5 hrs by rotarod test; type: toxicity, organism-based; set-up: dose 30 mg/kg, route intraperitoneal; conditions: in vivo
How it was run: (§2)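 Rotorod neurotoxicity in mice at 6 r.p.m. Compound given i.p. (30, 100, 300 mg/kg) in 0.5% methylcellulose; tested at 30 min and 4 h. Impairment is inability to keep equilibrium on the rod for a given time; scored as impaired/tested.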

Mus musculus [3] = assay: Neurotoxicity in albino Carworth Farms No.1 mouse assessed as motor impairment at 100 mg/kg, ip after 0.5 hrs by rotarod test; type: toxicity, organism-based; set-up: dose 100 mg/kg, route intraperitoneal; conditions: in vivo; how it was run: as §2
Mus musculus [4] = assay: Neurotoxicity in albino Carworth Farms No.1 mouse assessed as motor impairment at 300 mg/kg, ip after 0.5 hrs by rotarod test; type: toxicity, organism-based; set-up: dose 300 mg/kg, route intraperitoneal; conditions: in vivo; how it was run: as §2
Mus musculus [5] = assay: Toxicity in albino Carworth Farms No.1 mouse assessed as sedation at 300 mg/kg, ip after 0.5 hrs by rotarod test; type: organism-based; set-up: dose 300 mg/kg, route intraperitoneal; conditions: in vivo
How it was run: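 Mice (18–25 g) were given 30, 100 or 300 mg/kg i.p. in 0.5% (v/v) aqueous methylcellulose. Neurotoxicity was checked on a 6 r.p.m. rotorod 30 min and 4 h after dosing and scored as inability to keep equilibrium. Death following tonic extension and sedation were recorded as observations (number of animals/number tested).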

Mus musculus [6] = assay: Anticonvulsant activity in albino Carworth Farms No.1 mouse assessed as protection against subcutaneous metrazol-induced seizure at 30 mg/kg, ip after 4 hrs; type: functional, organism-based; set-up: dose 30 mg/kg
How it was run: (§3)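 Mouse scMET test. Compound given i.p. (30, 100 or 300 mg/kg) in 0.5% methylcellulose. Pentylenetetrazole 85 mg/kg (CD97) given s.c. at 0.5 or 4 h, then mice observed for 30 min. Protection is absence of clonic spasms; scored as protected/tested.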

Mus musculus [7] = assay: Anticonvulsant activity in albino Carworth Farms No.1 mouse assessed as protection against subcutaneous metrazol-induced seizure at 100 mg/kg, ip after 4 hrs; type: functional, organism-based; set-up: dose 100 mg/kg; how it was run: as §3
Mus musculus [8] = assay: Anticonvulsant activity in albino Carworth Farms No.1 mouse assessed as protection against subcutaneous metrazol-induced seizure at 300 mg/kg, ip after 0.5 hrs; type: functional, organism-based; set-up: dose 300 mg/kg; how it was run: as §3
Mus musculus [9] = assay: Anticonvulsant activity in albino Carworth Farms No.1 mouse assessed as protection against subcutaneous metrazol-induced seizure at 300 mg/kg, ip after 4 hrs; type: functional, organism-based; set-up: dose 300 mg/kg; how it was run: as §3
Mus musculus [10] = assay: Anticonvulsant activity in albino Carworth Farms No.1 mouse assessed as protection against electric-current for 3 secs-induced seizure at 75 mg/kg, ip after 1 hr by 6Hz minimal clonic seizure test; type: functional, organism-based; set-up: dose 75 mg/kg; how it was run: as §1
Mus musculus [11] = assay: Anticonvulsant activity in albino Carworth Farms No.1 mouse assessed as protection against electric-current for 3 secs-induced seizure at 75 mg/kg, ip after 2 hrs by 6Hz minimal clonic seizure test; type: functional, organism-based; set-up: dose 75 mg/kg; how it was run: as §1
Mus musculus [12] = assay: Anticonvulsant activity in ip dosed albino Carworth Farms No.1 mouse assessed as protection against maximal electroshock-induced seizure after 0.25 hrs; type: functional; conditions: albino Carworth Farms No.1, ip
How it was run: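 Mouse quantification at the time of peak effect, compound given i.p. in 0.5% methylcellulose. Groups of at least eight mice received varied doses until at least two points fell between 100 and 0% response. ED50 (MES, scMET) and TD50 (rotorod) with 95% CI by probit analysis (Finney). PI = TD50/ED50 MES.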

Mus musculus [13] = assay: Anticonvulsant activity in ip dosed albino Carworth Farms No.1 mouse assessed as time needs to show peak effect for protection against maximal electroshock-induced seizure; type: functional
Mus musculus [14] = assay: Anticonvulsant activity in ip dosed albino Carworth Farms No.1 mouse assessed as protection against electric-current for 3 secs-induced seizure after 0.25 hrs by 6Hz minimal clonic seizure test; type: functional; conditions: albino Carworth Farms No.1, ip
[15] = Neurotoxicity in po dosed albino Sprague-Dawley rat assessed as motor impairment after 0.25 hrs by rotarod test; type: toxicity, organism-based; conditions: in vivo
How it was run: (§4)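 Rats dosed orally, compound in 0.5% methylcellulose. MES at 150 mA, 60 Hz, 0.2 s; scMET with pentylenetetrazole 70 mg/kg s.c. plus 30 min observation; rotorod for toxicity.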

Rattus norvegicus [16] = species on record: Rattus norvegicus; assay: Protective index, ratio of TD50 for albino Sprague-Dawley rat to ED50 for albino Sprague-Dawley rat by maximal electroshock-induced seizure test; type: functional
Rattus norvegicus [17] = assay: Anticonvulsant activity in po dosed albino Sprague-Dawley rat assessed as time needs to show peak effect for protection against maximal electroshock-induced seizure after 0.25 hrs; type: functional; how it was run: as §4
Rattus norvegicus [18] = assay: Toxicity in albino Sprague-Dawley rat pilocarpine-induced status epilepticus model assessed as change in body weight in protected rat at 130 mg/kg, ip measured after 24 hrs of time from first stage 3 seizures; type: organism-based; set-up: dose 130 mg/kg, route intraperitoneal; conditions: in vivo
How it was run: (§5)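 Male albino Sprague-Dawley rats (150–180 g) received compound i.p., then a pilocarpine challenge immediately (0 min) or 30 min after treatment. The outcome was protection or no protection from seizures, scored as number protected/number tested. Average body weight change (g) ± S.E.M. was reported separately for protected and non-protected rats.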

Rattus norvegicus [19] = assay: Toxicity in albino Sprague-Dawley rat pilocarpine-induced status epilepticus model assessed as change in body weight in protected rat at 65 mg/kg, ip measured after 24 hrs of time from first stage 3 seizures; type: organism-based; set-up: dose 65 mg/kg, route intraperitoneal; conditions: in vivo; how it was run: as §5
Rattus norvegicus [20] = species on record: Rattus norvegicus; assay: Activation of voltage-gated sodium channel in Wistar rat cerebral prefrontal coronal slices assessed as increase of 0.1 Hz current-induced current amplitude at 10 uM after 5 mins by whole cell voltage clamp method
How it was run: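 Whole-cell voltage clamp on mechanically dispersed mPFC cells from coronal prefrontal slices of 3-week-old male Wistar rats. Bath: TEA-OH 90, NaCl 30, HEPES 10, MgCl2 2, CaCl2 2, glucose 15 mM, pH 7.4. Na+ currents evoked at 0.1 Hz by a step to -20 mV (30 ms) after a -100 mV prepulse (1000 ms). Amplitude compared before and after 5 min compound application; n = 3.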

Mus musculus [21] = assay: Anticonvulsant activity in albino Carworth Farms No.1 mouse assessed as protection against maximal electroshock-induced seizure at 30 mg/kg, ip after 4 hrs; type: functional, organism-based; set-up: dose 30 mg/kg
How it was run: (§6)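 Mouse MES test with compound given i.p. (30, 100 or 300 mg/kg) in 0.5% methylcellulose; tested at 0.5 and 4 h. Corneal stimulus of 50 mA at 60 Hz for 0.2 s, electrodes primed with 0.5% butacaine in 0.9% NaCl. Protection is abolition of hindlimb tonic extension; scored as protected/tested.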

Mus musculus [22] = assay: Anticonvulsant activity in albino Carworth Farms No.1 mouse assessed as protection against maximal electroshock-induced seizure at 100 mg/kg, ip after 4 hrs; type: functional, organism-based; set-up: dose 100 mg/kg; how it was run: as §6
Mus musculus [23] = assay: Neurotoxicity in albino Carworth Farms No.1 mouse assessed as motor impairment at 30 mg/kg, ip after 4 hrs by rotarod test; type: toxicity, organism-based; set-up: dose 30 mg/kg, route intraperitoneal; conditions: in vivo; how it was run: as §2
Mus musculus [24] = assay: Neurotoxicity in albino Carworth Farms No.1 mouse assessed as motor impairment at 300 mg/kg, ip after 4 hrs by rotarod test; type: toxicity, organism-based; set-up: dose 300 mg/kg, route intraperitoneal; conditions: in vivo; how it was run: as §2

O=C1NC(=O)[C@@H]2CCCN2[C@H]1c1ccccc1
Activity (Mus musculus [1]): inactive
Activity (Mus musculus [2]): Non-toxic
Activity (Mus musculus [3]): Non-toxic
Activity (Mus musculus [4]): Non-toxic
Activity (Mus musculus [5]): Toxic
Activity (Mus musculus [6]): inactive
Activity (Mus musculus [7]): inactive
Activity (Mus musculus [8]): inactive
Activity (Mus musculus [9]): inactive
Activity (Mus musculus [10]): inactive
Activity (Mus musculus [11]): inactive
ED50 (Mus musculus [12]): 69.5 mg/kg
Time (Mus musculus [13]): 0.25 h
ED50 (Mus musculus [14]): 9.93 mg/kg
TD50 at 0.25 h [15]: > 500 mg/kg
Ratio TD50/ED50 (Rattus norvegicus [16]): >12.6
Time (Rattus norvegicus [17]): 0.25 h
Activity (Rattus norvegicus [18]): 12.5 g
Activity (Rattus norvegicus [19]): 4.4 g
Activity (Rattus norvegicus [20]): 3%
Activity (Mus musculus [21]): inactive
Activity (Mus musculus [22]): inactive
Activity (Mus musculus [23]): Non-toxic
Activity (Mus musculus [24]): Non-toxic
